Test [1] is described as follows: Her2 expression decrease, cell viability multiplex – SKBR3 breast tumor cells, AlphaScreen, ATP viability, primary screen (AID 461;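 active = Her2 level under about 52% in both replicate screens, with viability over 70% of control, limit read from the data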;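 for Her2 level: lower value means less Her2 protein in the cells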;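 for viability: percent of carrier control wells set as 100% viability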). The settings on record: SKBR3 Her2 protein level, 18-24 h, measured here: SKBR3 viability, ATP luminescence, at 10 µM. Background: Alpha assays give light when donor and acceptor beads are brought close together.
For test [2], the target named is Receptor tyrosine-protein kinase erbB-2 (Homo sapiens) (UniProt P04626). The test is described as above. The settings on record: 18-24 h, at 10 µM, stronger effect = lower value.
A short description of test [3]: reduced viability of SK-BR-3 breast cancer cells – cell-based, 24 h, human, pilot screen (AID 572;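 active = viability at or below 10% of carrier control in both of two separate runs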;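 note: compound exposure lasted between 18 and 24 h rather than exactly 24 h; 100% = carrier-treated control wells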). The settings on record: SK-BR-3 viability, CellTiter-Glo luminescence, at 10 µM, stronger effect = lower value. For orientation: In ATP-based viability assays light output follows the ATP content of the culture.
The nature of test [4]: HUVEC growth inhibition – cell-based, human, primary screen (AID 575;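 active = viability at or below 30% in both replicate assays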;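 note: 100% = median of untreated cell wells with 0.1% DMSO on each plate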). The settings on record: HUVEC proliferation, CellTiter-Glo luminescence, 72 h; at 10 µM; stronger effect = lower value. Put shortly:
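Test system: primary human umbilical vein endothelial cells. Quantity: 1250 cells/well. Compound: single 10 µM dose, 0.1% DMSO, from 5x medium stock. Timing: 72 h treatment at 37 °C. Detection: ATP-based CellTiter-Glo luminescent read. Benchmarks: vehicle and MePR control wells. Format: 384-well plates coated with collagen.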

A short description of test [5]: H69AR cell proliferation blockers – human, duplicate replicates, primary screen (AID 580).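 Note: 100% = mean luminescence of untreated wells and 0% = no signal.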 The settings on record: H69AR lung tumor cells viability, ATP luminescence, 72 h; at 10 µM; stronger effect = lower value.
A short description of test [6]: MRP1 drug-resistance reversers in H69AR cells – cell-based, doxorubicin co-treatment, pilot screen (AID 601;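 active = viability loss from added drug above about 55%, and viability with drug at most 40%, in both replicates, limit read from the data, passing the limit was not always enough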). The settings on record: CellTiter-Glo, 72 h, at 10 µM; for differential viability (reversal): stronger effect = higher value.
The nature of test [7]: yeast transport mutant growth inhibition pilot in 384-well plates, post-Golgi transport modulator project (AID 636; in the data active = inhibition above about 31%). The settings on record: absorbance 615 nm, about 18 h, stronger effect = higher value.
Test [8] can be described thus: growth suppression of yeast trafficking mutant, preliminary HTS, modulators of trafficking downstream of Golgi apparatus project, 1536-format plate, OD 615 nm (AID 637; in the data active = inhibition above about 30%). The settings on record: yeast transport mutant growth, absorbance 615 nm, 18 h; stronger effect = higher value.
Where [9] appears, read: H69AR cells + 2 uM doxorubicin, measured here: viability with 2 uM doxorubicin, stronger effect = lower value.
Setting [10] is: H69AR cells, compound alone cytotoxicity.

As usually defined, the viability is a read-out of living cells in per cent, often relative to untreated cells. Broadly, the inhibition is the drop in the measured response relative to a control, in per cent.

Activity calls are given as the source filed them.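 Rule for the calls, unless noted: active = viability at or under a set limit in both replicates, limit being median viability minus 3 SD (cut at about 48% in these data, passing the limit was not always enough); inconclusive = at or under the limit in just one replicate; inactive = at or above the limit in both replicates.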

Chain of Receptor tyrosine-protein kinase erbB-2 (Homo sapiens) (P04626 whole entry, looked up): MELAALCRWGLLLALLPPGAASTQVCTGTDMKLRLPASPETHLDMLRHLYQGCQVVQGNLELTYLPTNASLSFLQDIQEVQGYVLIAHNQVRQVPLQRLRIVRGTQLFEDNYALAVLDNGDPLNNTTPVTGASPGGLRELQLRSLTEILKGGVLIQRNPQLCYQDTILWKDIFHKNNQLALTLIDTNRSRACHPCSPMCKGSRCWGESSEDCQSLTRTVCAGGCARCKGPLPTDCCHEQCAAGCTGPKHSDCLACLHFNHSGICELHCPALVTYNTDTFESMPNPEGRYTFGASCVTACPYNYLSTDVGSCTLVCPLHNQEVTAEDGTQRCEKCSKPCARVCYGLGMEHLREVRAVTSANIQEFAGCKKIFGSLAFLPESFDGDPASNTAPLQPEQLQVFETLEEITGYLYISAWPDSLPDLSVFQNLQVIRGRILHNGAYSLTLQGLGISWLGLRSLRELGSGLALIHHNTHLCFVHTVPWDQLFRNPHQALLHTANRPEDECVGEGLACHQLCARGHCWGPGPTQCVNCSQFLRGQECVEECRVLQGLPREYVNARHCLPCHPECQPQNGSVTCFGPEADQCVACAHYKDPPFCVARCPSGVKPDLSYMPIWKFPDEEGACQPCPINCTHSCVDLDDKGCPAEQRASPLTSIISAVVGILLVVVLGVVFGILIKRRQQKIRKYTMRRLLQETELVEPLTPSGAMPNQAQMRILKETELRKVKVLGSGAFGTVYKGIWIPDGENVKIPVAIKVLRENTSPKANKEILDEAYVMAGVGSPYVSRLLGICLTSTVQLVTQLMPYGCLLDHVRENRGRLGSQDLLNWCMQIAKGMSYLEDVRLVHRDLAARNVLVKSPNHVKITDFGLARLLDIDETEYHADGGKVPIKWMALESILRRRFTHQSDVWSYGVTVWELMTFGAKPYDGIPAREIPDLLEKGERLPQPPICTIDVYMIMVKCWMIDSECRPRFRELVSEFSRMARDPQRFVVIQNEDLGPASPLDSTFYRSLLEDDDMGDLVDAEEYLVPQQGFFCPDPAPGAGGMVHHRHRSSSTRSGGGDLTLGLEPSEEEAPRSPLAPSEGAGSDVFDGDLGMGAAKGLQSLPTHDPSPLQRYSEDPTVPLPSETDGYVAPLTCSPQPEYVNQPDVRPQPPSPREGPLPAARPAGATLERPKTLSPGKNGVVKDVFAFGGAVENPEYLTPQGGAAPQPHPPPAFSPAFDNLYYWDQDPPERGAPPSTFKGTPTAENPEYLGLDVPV

For `CCOC(=O)N1CCN(c2nc(-c3ccc(Cl)cc3)cs2)CC1`, the viability is 79.5% in test [1]; 79.5% (inactive) in test [3]; 98.3% (inactive) in test [4]; 89.1% (inactive) in test [5]; 98.6% in test [6] (setting [9]); 89.1% in test [6] (setting [10]). Further, in test [2], the Her2 level was 125% (inactive). The differential viability (reversal) in test [6] (H69AR cells + 2 uM doxorubicin) was -9.49% (inactive). Further, the inhibition in test [7] is -4.23% (inactive); in test [8] it was -7.83% (inactive).
Turning to `O=C(CN1C(=O)CCSc2ccccc21)Nc1ccc(F)cc1`, the viability in test [1] was 94%; in test [3], 94% (inactive); in test [4], 97.6% (inactive); in test [5], 98.5% (inactive); in test [6] (setting [9]) it was 97.5%; in test [6] (setting [10]), 98.5%. Besides, the Her2 level in test [2] is 112% (inactive). The differential viability (reversal) in test [6] (H69AR cells + 2 uM doxorubicin) was 1.06% (inactive). Further, the results for the inhibition in test [7] and in test [8] were 3.29% (inactive) and 0.16% (inactive), respectively.
As to `CCCNC(=O)Nc1ccccc1C(=O)Nc1ccc(OC)cc1`, the viability in test [1] is 85%; in test [3], 85% (inactive); in test [4], 85.7% (inactive); in test [5], 94.6% (inactive); in test [6] (setting [9]), 104%; in test [6] (setting [10]), 94.6%. Moreover, the Her2 level in test [2] is 81% (inactive). The differential viability (reversal) in test [6] (H69AR cells + 2 uM doxorubicin) is -9.12% (inactive). Besides, the inhibition in test [7] was -4.46% (inactive); in test [8] it was -2.3% (inactive).
Take `CC(Sc1nnnn1-c1ccccc1)C(=O)Nc1ccc(Cl)cn1` (stereo not given): the viability in test [1] was 87.5%; in test [3] it was 87.5% (inactive); in test [4], 73.9% (inactive); in test [5], 92.7% (inactive); in test [6] (setting [9]), 86.1%; in test [6] (setting [10]), 92.7%. Besides, the Her2 level in test [2] is 89% (inactive). Further, the differential viability (reversal) in test [6] (H69AR cells + 2 uM doxorubicin) was 6.54% (inactive). Also, the values for the inhibition in test [7] and in test [8] were -2.76% (inactive) and 5.4% (inactive), respectively.
As to `COc1ccccc1C(=O)N1CCN(C(=O)c2ccncc2)CC1`, the viability in test [1] was 122%; in test [3], 122% (inactive); in test [4], 88.6% (inactive); in test [5], 103% (inactive); in test [6] (setting [9]), 89.2%; in test [6] (setting [10]), 103%. For the same compound, the Her2 level in test [2] was 106% (inactive). Also, the differential viability (reversal) in test [6] (H69AR cells + 2 uM doxorubicin) is 13.7% (inactive). Besides, the inhibition was -3.73% (inactive) in test [7] and 4.35% (inactive) in test [8].
For the compound `C[C@H](NC(=O)Nc1ccccc1F)C(=O)O`, the viability was 100% in test [1]; 100% (inactive) in test [3]; 101% (inactive) in test [4]; 100% (inactive) in test [5]; 115% in test [6] (setting [9]); 100% in test [6] (setting [10]). Also, the Her2 level in test [2] is 96% (inactive). The differential viability (reversal) in test [6] (H69AR cells + 2 uM doxorubicin) is -14.3% (inactive). Moreover, the inhibition in test [7] was -3.42% (inactive); in test [8], 4.43% (inactive).
Turning to `Cc1nnc2ccc(N3CCN(c4cccc(C(F)(F)F)c4)CC3)nn12`, the viability in test [1] is 97.5%; in test [3] it was 97.5% (inactive); in test [4], 75% (inactive); in test [5], 80.3% (inactive); in test [6] (setting [9]) it was 61.6%; in test [6] (setting [10]), 80.3%. Besides, the Her2 level in test [2] is 77.5% (inactive). In addition, the differential viability (reversal) in test [6] (H69AR cells + 2 uM doxorubicin) is 18.7% (inactive). Besides, the inhibition in test [7] is -0.53% (inactive); in test [8], -1.15% (inactive).
With `COc1cc(CN(C)CC(=O)c2[nH]c(C)c(C(C)=O)c2C)ccc1OC(F)F`, the viability was 104% in test [1]; 104% (inactive) in test [3]; 97.3% (inactive) in test [4]; 85% (inactive) in test [5]; 78.6% in test [6] (setting [9]); 85% in test [6] (setting [10]). Moreover, the Her2 level in test [2] is 82.5% (inactive). The differential viability (reversal) in test [6] (H69AR cells + 2 uM doxorubicin) was 6.44% (inactive). Also, the inhibition in test [7] is -5.2% (inactive); in test [8], -5.08% (inactive).
Take `O=C(O)CC1NC(=O)N(c2ccccc2)C1=O` (stereo not given): the viability is 108% in test [1]; 108% (inactive) in test [3]; 109% (inactive) in test [4]; 99.3% (inactive) in test [5]; 91.5% in test [6] (setting [9]); 99.3% in test [6] (setting [10]). Also, the Her2 level in test [2] is 85% (inactive). In test [6] (H69AR cells + 2 uM doxorubicin), the differential viability (reversal) is 7.85% (inactive). In addition, the inhibition in test [7] is -5.33% (inactive); in test [8], 0% (inactive).
Take `CC(=O)Nc1ccc(S(=O)(=O)N2CCN=C2C)cc1`: the viability in test [1] was 92.5%; in test [3] it was 92.5% (inactive); in test [4], 109% (inactive); in test [5], 99.4% (inactive); in test [6] (setting [9]), 96.8%; in test [6] (setting [10]), 99.4%. Moreover, in test [2], the Her2 level is 95% (inactive). In test [6] (H69AR cells + 2 uM doxorubicin), the differential viability (reversal) is 2.62% (inactive). The inhibition was -6.27% (inactive) in test [7] and -5.08% (inactive) in test [8].
Consider `Cc1nnc(NC(=O)c2ccccc2F)s1`, for which the viability was 100% in test [1]; 100% (inactive) in test [3]; 107% (inactive) in test [4]; 104% (inactive) in test [5]; 90.2% in test [6] (setting [9]); 104% in test [6] (setting [10]). The Her2 level in test [2] is 101% (inactive). The differential viability (reversal) in test [6] (H69AR cells + 2 uM doxorubicin) was 13.8% (inactive). Also, the inhibition in test [7] is -3.24% (inactive); in test [8], 4.76% (inactive).
With `CCOC(=O)C1CCN(C(=O)COc2ccc(Cl)cc2Cl)CC1`, the viability in test [1] was 109%; in test [3], 109% (inactive); in test [4], 101% (inactive); in test [5], 96.2% (inactive); in test [6] (setting [9]), 86.1%; in test [6] (setting [10]), 96.2%. For the same compound, the Her2 level in test [2] was 98% (inactive). In test [6] (H69AR cells + 2 uM doxorubicin), the differential viability (reversal) is 10.2% (inactive). Besides, the figures for the inhibition in test [7] and in test [8] were -3.64% (inactive) and -6.35% (inactive), respectively.
In the case of `O=C(NCc1ccco1)c1cc2n(n1)C(C(F)(F)F)CC(c1ccc(F)cc1)N2` (stereo not given), the viability in test [1] is 120%; in test [3], 120% (inactive); in test [4] it was 67.1% (inactive); in test [5], 86.8% (inactive); in test [6] (setting [9]) it was 82.9%; in test [6] (setting [10]), 86.8%. In addition, in test [2], the Her2 level is 106% (inactive). In addition, in test [6] (H69AR cells + 2 uM doxorubicin), the differential viability (reversal) is 3.92% (inactive). The inhibition was -4.8% (inactive) in test [7] and -4.68% (inactive) in test [8].
`COc1ccc(CN(CC(=O)NCC2CCCO2)C(=O)CNS(=O)(=O)c2ccc(C)cc2)cc1` (stereo not given): the viability in test [1] is 107%; in test [3], 107% (inactive); in test [4], 96.3% (inactive); in test [5] it was 97.2% (inactive); in test [6] (setting [9]), 95%; in test [6] (setting [10]), 97.2%. Moreover, the Her2 level in test [2] was 102% (inactive). In addition, the differential viability (reversal) in test [6] (H69AR cells + 2 uM doxorubicin) is 2.2% (inactive). The inhibition in test [7] was -0.53% (inactive); in test [8], -6.23% (inactive).
Regarding `CN1C(=O)C2(NCCc3c2[nH]c2ccccc32)c2ccccc21` (stereo not given), the viability in test [1] was 114%; in test [3], 114% (inactive); in test [4], 86.8% (inactive); in test [5] it was 109% (inactive); in test [6] (setting [9]), 96%; in test [6] (setting [10]), 109%. The Her2 level in test [2] was 100% (inactive). Moreover, the differential viability (reversal) in test [6] (H69AR cells + 2 uM doxorubicin) is 12.9% (inactive). Moreover, the inhibition is -3.82% (inactive) in test [7] and 6.07% (inactive) in test [8].

The record behind these values is PubChem BioAssay.
